Source: ChEMBL document CHEMBL3616442, “Unconventional Knoevenagel-type indoles: Synthesis and cell-based studies for the identification of pro-apoptotic agents” (Eur J Med Chem, 2015)

Key:
[1] = Growth inhibition of human MOLT4 cells after 48 hrs by sulforhodamine B assay; assay type: functional; conditions: MOLT-4, 48 h
Procedure, shortened: (§1)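 NCI 60-cell-line screen. Compounds tested at five 10-fold dilutions from 10^-4 to 10^-8 M. Cells exposed for the last 48 h of a 72 h incubation, growth estimated by sulforhodamine B protein assay. GI50 is the concentration giving 50% growth inhibition. Values beyond the tested range are expressed as greater or lesser than the extreme concentration.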

[2] = tested on: A549; experiment: Growth inhibition of human A549 cells after 48 hrs by sulforhodamine B assay; assay type: functional; conditions: A549, 48 h; procedure, shortened: as §1
[3] = Growth inhibition of human EKVX cells after 48 hrs by sulforhodamine B assay; assay type: functional; procedure, shortened: as §1
[4] = tested on: HOP-62; experiment: Growth inhibition of human HOP62 cells after 48 hrs by sulforhodamine B assay; assay type: functional; conditions: HOP-62, 48 h; procedure, shortened: as §1
[5] = tested on: NCI-H226; experiment: Growth inhibition of human NCI-H226 cells after 48 hrs by sulforhodamine B assay; assay type: functional; conditions: NCI-H226, 48 h; procedure, shortened: as §1
[6] = Growth inhibition of human HCC2998 cells after 48 hrs by sulforhodamine B assay; assay type: functional; conditions: HCC 2998, 48 h; procedure, shortened: as §1
[7] = tested on: HCT-15; experiment: Growth inhibition of human HCT15 cells after 48 hrs by sulforhodamine B assay; assay type: functional; conditions: HCT-15, 48 h; procedure, shortened: as §1
[8] = Growth inhibition of human LOXIMVI cells after 48 hrs by sulforhodamine B assay; assay type: functional; conditions: LOX IMVI; procedure, shortened: as §1
[9] = tested on: MDA-MB-435; experiment: Growth inhibition of human MDA-MB-435 cells after 48 hrs by sulforhodamine B assay; assay type: functional; conditions: MDA-MB-435, 48 h; procedure, shortened: as §1
[10] = tested on: SK-MEL-28; experiment: Growth inhibition of human SK-MEL-28 cells after 48 hrs by sulforhodamine B assay; assay type: functional; conditions: SK-MEL-28, 48 h
[11] = tested on: OVCAR-3; experiment: Growth inhibition of human OVCAR3 cells after 48 hrs by sulforhodamine B assay; assay type: functional; conditions: OVCAR-3, 48 h; procedure, shortened: as §1
[12] = Growth inhibition of human RXF393 cells after 48 hrs by sulforhodamine B assay; assay type: functional; conditions: RXF 393, 48 h
[13] = tested on: SN12C; experiment: Growth inhibition of human SN12C cells after 48 hrs by sulforhodamine B assay; assay type: functional
[14] = tested on: TK-10; experiment: Growth inhibition of human TK10 cells after 48 hrs by sulforhodamine B assay; assay type: functional; conditions: TK-10, 48 h
[15] = tested on: MCF7; experiment: Growth inhibition of human MCF7 cells after 48 hrs by sulforhodamine B assay; assay type: functional; conditions: MCF7, 48 h; procedure, shortened: as §1
[16] = tested on: MDA-MB-231; experiment: Growth inhibition of human MDA-MB-231 cells after 48 hrs by sulforhodamine B assay; assay type: functional; conditions: MDA-MB-231, 48 h; procedure, shortened: as §1
[17] = Growth inhibition of human Hs 578T cells after 48 hrs by sulforhodamine B assay; assay type: functional; procedure, shortened: as §1
[18] = tested on: MDA-MB-468; experiment: Growth inhibition of human MDA-MB-468 cells after 48 hrs by sulforhodamine B assay; assay type: functional; conditions: MDA-MB-468, 48 h; procedure, shortened: as §1
[19] = tested on: CCRF-CEM; experiment: Cytotoxicity against human CCRF-CEM cells after 96 hrs by MTT assay; assay type: functional, cell-based
Procedure, shortened: (§2)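 ATCC cell lines, mycoplasma-free by Hoechst staining. Haematological lines in RPMI-1640, solid-tumour and normal fibroblast lines in their own media, all with 10% FCS and antibiotics, at 37 °C in 5% CO₂. Compounds added as serial dilutions from a 100 mM DMSO stock diluted in medium. Viability by MTT after 96 h at 37 °C. Mean ± SD of three independent determinations.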

[20] = tested on: WIL2-NS; experiment: Cytotoxicity against human WIL2-NS cells after 96 hrs by MTT assay; assay type: functional, cell-based; procedure, shortened: as §2
[21] = tested on: CCRF-SB; experiment: Cytotoxicity against human CCRF-SB cells after 96 hrs by MTT assay; assay type: functional, cell-based; procedure, shortened: as §2
[22] = tested on: MRC5; experiment: Cytotoxicity against human MRC5 cells after 96 hrs by MTT assay; assay type: cell-based; conditions: MRC5, 96 h; procedure, shortened: as §2
[23] = Cytotoxicity against human CRL7065 cells after 96 hrs by MTT assay; assay type: cell-based; conditions: CRL-7065, 96 h; procedure, shortened: as §2
[24] = tested on: SK-MEL-28; experiment: Cytotoxicity against human SK-MEL-28 cells after 96 hrs by MTT assay; assay type: functional, cell-based; conditions: SK-MEL-28, 96 h; procedure, shortened: as §2
[25] = Cytotoxicity against human SKMES1 cells after 96 hrs by MTT assay; assay type: functional, cell-based; conditions: SK-MES-1, 96 h; procedure, shortened: as §2
[26] = tested on: DU-145; experiment: Cytotoxicity against human DU145 cells after 96 hrs by MTT assay; assay type: functional, cell-based; conditions: DU-145, 96 h; procedure, shortened: as §2
[27] = tested on: HepG2; experiment: Cytotoxicity against human HepG2 cells after 96 hrs by MTT assay; assay type: functional, cell-based; conditions: HepG2, 96 h; procedure, shortened: as §2
[28] = tested on: MCF7; experiment: Cytotoxicity against human MCF7 cells after 96 hrs by MTT assay; assay type: functional, cell-based; conditions: MCF7, 96 h; procedure, shortened: as §2
[29] = tested on: HL-60; experiment: Antiproliferative activity against human HL60 cells after 3 days incubation by alamar blue method; assay type: functional
Procedure, shortened: (§3)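 HL-60 and K562 grown in RPMI 1640, MCF-7 in DMEM, each with 10% FCS, penicillin G and streptomycin. Seeded at 4x10⁴ (HL-60, K562) or 2x10⁴ (MCF-7) cells per well with serial compound dilutions, incubated 3 days at 37 °C. Alamar blue added for 3 h at 37 °C in the dark, fluorescence read at ex 544/em 590 nm. IC50 versus untreated controls by linear regression.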

[30] = tested on: K562; experiment: Antiproliferative activity against human K562 cells after 3 days incubation by alamar blue method; assay type: functional; procedure, shortened: as §3
[31] = tested on: MCF7; experiment: Antiproliferative activity against human MCF7 cells after 3 days incubation by alamar blue method; assay type: functional; procedure, shortened: as §3
[32] = tested on: HL-60; experiment: Induction of apoptosis in human HL60 cells by propidium iodide staining based flow cytometric analysis; assay type: functional; conditions: TDE = time-dependent effect
Procedure, shortened: (§4)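 After treatment, cells harvested, fixed in ice-cold 70% ethanol at 4 °C, stained 30 min at 37 °C in the dark with 100 µg/mL propidium iodide plus 10 µg/mL RNase A; 10,000 gated cells analysed at 488 nm with debris excluded; apoptosis followed over time; mean ± S.E.M. of three independent experiments run in triplicate.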

[33] = tested on: K562; experiment: Induction of apoptosis in human K562 cells by propidium iodide staining based flow cytometric analysis; assay type: functional; conditions: TDE = time-dependent effect; procedure, shortened: as §4
[34] = tested on: MCF7; experiment: Induction of apoptosis in human MCF7 cells by propidium iodide staining based flow cytometric analysis; assay type: functional; conditions: TDE = time-dependent effect; procedure, shortened: as §4

| SMILES | GI50 [1] [µM] | GI50 [2] [µM] | GI50 [3] [µM] | GI50 [4] [µM] | GI50 [5] [µM] | GI50 [6] [µM] | GI50 [7] [µM] | GI50 [8] [µM] | GI50 [9] [µM] | GI50 [10] [µM] | GI50 [11] [µM] | GI50 [12] [µM] | GI50 [13] [µM] | GI50 [14] [µM] | GI50 [15] [µM] | GI50 [16] [µM] | GI50 [17] [µM] | GI50 [18] [µM] | also measured |
| --- | --- | --- | --- | --- | --- | --- | --- | --- | --- | --- | --- | --- | --- | --- | --- | --- | --- | --- | --- |
| COc1ccc2[nH]c(-c3ccccc3)c(C=C(C#N)C#N)c2c1 | 3.7 | 7 | 4.1 | 5.3 | 3.5 | 6.1 | 3.2 | 4.9 | 0.607 | 4.4 | 3.1 | 9.8 | 4.7 | 5.1 | 2.2 | 3.8 | 2.4 | 2.1 | – |
| COc1ccc(-c2[nH]c3ccc(OC)cc3c2/C=C(\C#N)S(=O)(=O)c2ccccc2)cc1 | 0.765 | 2.8 | 3.3 | 3.1 | 3.7 | 2 | 0.632 | 1.2 | 0.276 | 0.787 | 0.359 | – | 2.3 | 5 | 0.851 | 1.4 | 0.538 | 1.3 | EC50 [19]: 0.3 µM; EC50 [20]: 0.5 µM; EC50 [21]: 0.3 µM; EC50 [22]: 22 µM; EC50 [23]: > 100 µM; EC50 [24]: > 100 µM; EC50 [25]: > 100 µM; EC50 [26]: 3 µM; EC50 [27]: 6.4 µM; EC50 [28]: 40 µM |
| CC(=O)/C(=C\c1c(-c2ccccc2)[nH]c2ccccc12)S(=O)(=O)c1ccccc1 | 1.6 | 7.2 | 3.3 | 1.2 | 1.9 | 1.4 | 0.836 | 1.4 | 0.295 | 2 | 1.6 | 1.3 | 1.9 | 3.8 | 0.945 | 1.7 | 5 | 1.7 | – |
| N#CC(C#N)=Cc1c(-c2ccccc2)[nH]c2ccccc12 | 43.2 | 4.6 | 5.8 | 11.3 | 4.1 | 10.4 | 0.971 | 3.3 | 0.246 | 5.1 | 1.8 | 3.3 | 6.8 | 5.3 | 1.1 | 1.8 | 2.3 | 1 | – |
| CC(=O)/C(=C\c1c(-c2ccccc2)[nH]c2ccccc12)S(C)(=O)=O | 4.4 | 7.3 | 6.4 | 12.1 | 27.1 | 8 | 2 | 3.4 | 0.415 | 3.3 | 2.3 | 2.6 | 6.9 | 13.5 | 2.7 | 5.5 | 1.6 | 1.8 | Activity [29]: Dose-dependent effect; GI50 ([29]; HL-60, 72 h): 2.57 µM; Activity [30]: Dose-dependent effect; GI50 ([30]; K562, 72 h): 7.71 µM; Activity [31]: Dose-dependent effect; GI50 ([31]; MCF7, 72 h): > 10 µM; Activity [32]: tde; Activity [33]: tde; Activity [34]: tde |
